# Measurements from ChEMBL document CHEMBL4513216, “Probing the Open Global Health Chemical Diversity Library for Multistage-Active Starting Points for Next-Generation Antimalarials” (ACS Infect Dis, 2020).
# Assay: Toxicity liver stage against HepG2, at 10uM
# Type: cell-based
# Parameters: test concentration 10 uM, cell line HepG2-A16-CD81EGFP
# Conditions: human, HepG2-A16-CD81EGFP cells; read-out: INHIBITION
# Procedure, shortened: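 Uninfected HepG2-A16-CD81EGFP cells, 3 × 10^3 per well, 1536-well, plated on prespotted compound at 10 μM final, parasite-free screening media added to match infected plates; puromycin 10 μM positive, DMSO 0.5% negative; run in parallel with 48 h PbLuc assay at 37 °C, 5% CO2; viability by CellTiter-Glo luminescence, normalized to controls.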
row,Compound,cytotoxicity at 10 µM [%]
1,N#Cc1ccc(Nc2nc3c(s2)C(=O)CN(CC2CC2)C3)cc1,-5.28
2,c1ccc(OCc2n[nH]c3c2CN(Cc2cccs2)C3)nc1,8.25
3,O=C1NCCN2CCN(C(=O)NCCc3ccccc3)CC12 (stereo not given),17.6
4,Cc1cc(C(=O)N2C[C@@H]3CCCO[C@@H]3[C@H](N3CCOCC3)C2)c(C)[nH]1,4.5
5,O=C(O)[C@@H]1CN(C(=O)c2ccc(F)c(F)c2)C[C@H]1c1cccc(F)c1,-113
6,CC(C)(CN1CCC(Cc2cccc(C(=O)O)c2)C1)N1CCOCC1 (stereo not given),3.98
7,COc1c(C2CCCN2C(=O)c2cnc[nH]2)c(C)nn1C (stereo not given),-1.68
8,CCOCCNC(=O)[C@@H]1CCCN1c1nccc(Nc2ccccc2)n1,2.66
9,OC1CCCN(Cc2ccc(F)c3cccnc23)C1 (stereo not given),4.75
10,CN(C)CCOCc1nnc2n1CCN(Cc1ccco1)CC2,2.19
11,CCCn1nccc1NC(=O)CN1CCC[C@H]1CO,-1.8
12,Cn1ccnc(Nc2ccc3c(c2)CCN3C(=O)c2ccoc2)c1=O,-65.2
13,CCOCC1CN(C(=O)c2cnoc2C)Cc2cn(CC3CC3)nc21 (stereo not given),17
14,CCn1nccc1CNC(=O)Cn1cc2c(n1)c(C)nn2C(C)C,-4.7
15,CC(C)(CNc1c(C#N)cnc2ccc(Cl)cc12)C(N)=O,9.19
16,O=C(O)c1ccccc1-c1ccc(CN2CCC(CO)C2)cc1 (stereo not given),-14.6
17,CN1CC(NC(=O)CCOc2cccc(Cl)c2)CC1=O (stereo not given),-5.4
18,O=C(c1cccnc1-n1cncn1)N1CCN(CC2CC2)CC1,-10.9
19,CCn1ncc(C(=O)NCCc2nc(-c3ccc(C)cc3)n[nH]2)c1C,8
20,CNS(=O)(=O)CC(=O)N(Cc1ccsc1)c1ccccc1,-2.4
21,O=C(c1ccco1)N1CCC(n2nc(-c3ccco3)ccc2=O)CC1,-20.5
22,c1cc(-c2cnccn2)cc(-c2ccn(CCN3CCCC3)n2)c1,-11.5

row,Compound,cytotoxicity at 10 µM [%]
1,Cc1cc(C(=O)N2CC(O)CO2)c2ccc(C)c(C)c2n1 (stereo not given),11.3
2,Cc1cccc(SC2CCN(C(=O)CCCn3cnnn3)CC2)c1,0.647
3,Cc1ccc(CNc2ccn(CCC(N)=O)n2)c(Br)c1,-1.65
4,Cc1ccc(C(=O)NCC(c2cnn(C)c2)N(C)C)c(O)c1 (stereo not given),-7.93
5,CSCCc1c(-c2ccccc2)ncn1CCNc1cccnc1,5.29
6,Cc1nccnc1N1C[C@H](NC(=O)CNS(C)(=O)=O)[C@@H](C2CC2)C1,-10.3
7,Cc1nc2cc(C(=O)N3C[C@@H](NS(C)(=O)=O)[C@H](C(C)C)C3)ccc2[nH]1,-4.47
8,CN1CCN(c2ccnc3c(F)cc(Br)cc23)CC1,27.2
9,N#Cc1cc2c(=O)n(CC(O)c3cccc(O)c3)ccc2[nH]c1=O (stereo not given),2.86
10,O=C(c1cocn1)N1CCC2(CC1)CC(Oc1ccccn1)CO2 (stereo not given),9.34
11,Cc1n[nH]c(C2CN(CC(=O)NCCc3ccc(F)cc3)CCO2)n1 (stereo not given),-8.13
12,CN1CCO[C@@H]2CN(S(=O)(=O)c3cccs3)CC[C@@H]2C1,11.7
13,CC(C)(NS(C)(=O)=O)c1nc(-c2ccc(F)cc2Cl)no1,4.98
14,Cc1nnc(CN2CCN(C)C3(CCC(=O)N(CCO)CC3)C2)s1 (stereo not given),-14.9
15,O=C(c1ncccn1)N1CCC[C@]2(C[C@@H](Oc3ncccc3F)CO2)C1,-4.28
16,O=C(Cc1csc(-c2ccccn2)n1)NCCCN1CCCCCC1=O,1.16
17,Cc1oncc1C(=O)N1CCc2ncnc(-c3cnn(C)c3)c2CC1,7.07
18,COc1ccc(CNC[C@H]2COCc3nc4cc(F)ccc4n32)cn1,0.734
19,C=C(C)Cn1nnc(C2(NC(=O)c3ccccc3)CCCC2)n1,7.09
20,c1ccc(Cc2noc(-c3ccc(NCC4COCCO4)nc3)n2)cc1 (stereo not given),6.42
21,Cc1nc(N[C@H]2COC[C@@H]2N2CCCCC2)c2c(C)nn(C)c2n1,-1.21
22,Cc1nc(-c2cccnc2)ncc1C(=O)N1CCCCC(N)C1 (stereo not given),7.57

row,Compound,cytotoxicity at 10 µM [%]
1,COCCN1C[C@H]2CN(Cc3cccc(OC(F)(F)F)c3)CCN2C1=O,2.67
2,Cc1nn(C)c(C)c1C1CCCN1Cc1nc(-c2ccco2)oc1C (stereo not given),-4.27
3,Cc1nc2c(c(N[C@@H](CO)C(N)=O)n1)Cc1ccccc1OC2,2.8
4,O=C1N(Cc2ccc(F)c(F)c2)CCCC1(O)CNCc1ccccn1 (stereo not given),-2.63
5,N#CC(NC(=O)CCC1CCC1)c1cnn(-c2ccccc2)c1 (stereo not given),-2.65
6,COc1cc(CN2CCn3c(CO)nnc3C2)ccc1OC(C)C,-25.4
7,CCc1c(O)nc2nc(N3CCOCC3)nn2c1C,10.8
8,CCc1nnsc1C(=O)NC1CCN(c2ccccn2)CC1,-2.49
9,Cc1ccc(-c2cc(CNc3ncnc4c3CCNCC4)no2)cc1,13
10,CCN(C)C[C@@H]1CN(S(=O)(=O)c2cccc(C#N)c2)C[C@@H]1CO,5.45
11,O[C@H]1[C@H](n2cc(-c3ccccc3)nn2)c2ccccc2C12CCNCC2,7.62
12,CSCc1ccc(N2CCC(C(O)CC(C)C)CC2)nc1 (stereo not given),11.4
13,CC(C)(C)n1ncc2c1NC(=O)CC2c1cccs1 (stereo not given),3.48
14,CNc1cc(N2CCCC2CNCc2ccc(C)o2)ncn1 (stereo not given),-2.69
15,O=C(Nc1cnn(Cc2ccccc2)c1)N1CCN(CCO)CC1,2.11
16,CS(=O)(=O)N1CCC(c2nccn2Cc2ccccn2)CC1,-14.6
17,COc1cccc(N2CCC(N3CCOC(C(F)(F)F)C3)CC2)c1 (stereo not given),-1.71
18,COc1cc(C)ccc1OCCC(=O)N1CCC(C(N)=O)C1 (stereo not given),6.31
19,O=C(Nc1ccccc1C(=O)NCCN1CCOCC1)c1ccco1,-0.972
20,CC(C)c1cc(NC(=O)CNC2CCc3nc(C(C)C)nn3C2)on1 (stereo not given),0.246
21,CNC(=O)CN1CCCC12CCN(C(=O)c1ccc(F)cc1)CC2,5.03
22,Cn1ccnc1CN1CCCN(C(=O)c2ccc3c(c2)OCO3)CC1,-6.61

row,Compound,cytotoxicity at 10 µM [%]
1,CCc1nc(CN2CCCC(NCc3cnn(C(C)(C)C)c3)C2)no1 (stereo not given),-6.77
2,CC(C)Cc1cc(C(=O)NCC2CCN(c3ccccc3F)C2)on1 (stereo not given),0.075
3,Cc1noc2ncc(S(=O)(=O)Nc3cc(CC(C)(C)C)[nH]n3)cc12,5.55
4,CCc1ocnc1C(=O)N1CCC2(CCCN(CC(C)(C)C)C2=O)C1 (stereo not given),7.79
5,COc1ccc(-n2ccc(C(=O)N3CCN(C)CC3C)n2)cc1 (stereo not given),-11.2
6,Cc1nn(C)cc1CN(C)C(=O)c1cnccn1,-5.2
7,COc1cc(F)ccc1-c1ncccc1NC(=O)C(C)C,1.23
8,Cc1ccc(-c2ccc(C3CNCCO3)nc2)cc1 (stereo not given),-5.3
9,CCOc1ccc(C(=O)Nc2c(C)nc3ccccn3c2=O)cc1,11.9
10,Cc1ccc(-c2nc(CNCC3CN(C)CCO3)co2)c(C)c1 (stereo not given),-16.4
11,CCCC(O)CN1CCC(=O)N(C)Cc2cc(F)ccc21 (stereo not given),-124
12,CCN(CC(=O)NC)C(=O)Cc1nc(-c2ccco2)oc1C,22.8
13,O=C1CC(c2ccsc2)c2snc(C(=O)O)c2N1 (stereo not given),-0.772
14,CN(C)S(=O)(=O)N1CCCC(c2cccc(Cc3ccccc3F)n2)C1 (stereo not given),40.4
15,Cc1nnc2n1CCN(C(=O)C1CCC(n3cccc3)CC1)C2 (stereo not given),-1.05
16,O=C(N1CCCC1)N1CCOCC2(C1)CN(c1ccccc1)C(=O)CO2 (stereo not given),4.77
17,Cc1cc(CNC(=O)Cc2cccs2)ccc1S(C)(=O)=O,-2.74
18,COC(=O)CCC(=O)N1CCCC2(CCCN2Cc2cccc(F)c2)C1 (stereo not given),-104
19,CCCC1COCCN1Cc1ccc(NC(C)=O)cc1 (stereo not given),-145
20,COc1c(C2CCCN2Cc2cccc(C(N)=O)c2)c(C)nn1C (stereo not given),-8.18
21,Cn1ccnc1Sc1ccc(S(N)(=O)=O)cn1,-1.6
22,Cc1ccccc1C(=O)NCc1ccc(N2CCNC(=O)C2)c(F)c1,-13.8

row,Compound,cytotoxicity at 10 µM [%]
1,O=C(c1ccsc1)N1CCC2(CCN2Cc2ccc(F)cc2)C1 (stereo not given),-144
2,CC(C)N1CCN(CCn2cnc3c(F)cccc3c2=O)CC1,1.64
3,COc1ccnc(NC2CCN(CC(=O)Nc3ccccc3)CC2)n1,-11
4,COc1ccc(OC)c(CNC(=O)N2CCC(n3cncn3)CC2)c1,2.46
5,Cc1ccnc(N2CCC(C(N)=O)CC2)n1,-18.3
6,COc1ccc(CNC2CCN(CCc3ccncc3)CC2)cc1O,-10.5
7,COCc1ncn2c1CN(S(=O)(=O)c1cccs1)CCC2,6.82
8,Cc1ncsc1C(=O)NC1CCN(Cc2cccc3c2OCCO3)CC1,-4.68
9,c1cncc(CN2CCc3ncnc(NCCc4c[nH]cn4)c3CC2)c1,2.57
10,CCc1oc(C(=O)N2CCC(N(CC)C(C)=O)C2)cc1CN(CC)CC (stereo not given),8.31
11,COCCOc1ccc(CNc2nc3ccccc3nc2N)cn1,33.9
12,CCn1ccnc1CN1CCN(CC(=O)NC(C2CC2)C2CC2)CC1,-19.4
13,CCOC1CCN(C(=O)NCCN(C)C(=O)OC(C)(C)C)CC1,15.8
14,O=C(NCc1ccco1)N1CCC(n2cc(-c3ccccn3)nn2)CC1,16.9
15,CCc1c(C)sc2ncnc(N3CC[C@@H](N4CCC(O)CC4)[C@H](O)C3)c12,6.96
16,Cn1cc(C(=O)Nc2cccc(Oc3ccncc3)c2)ccc1=O,-1.21
17,COc1ccc(S(=O)(=O)NC(=O)c2c(C)noc2C(C)C)cc1C,0.495
18,CC(=O)NCCc1ccc(S(=O)(=O)Nc2ccc(C)c(F)c2)s1,5.72
19,COCC(=O)N1CCCC2(CCN(Cc3cccc(C)n3)C2=O)C1 (stereo not given),-0.559
20,Cc1ccccc1CSc1nc(N)cc(N2CCC(CC(N)=O)CC2)n1,-10.4
21,CCc1cccc(N2CCC(NC(=O)C3CCOCC3)CC2)c1,-8.93
22,O=C(c1ccc2[nH]ccc2c1)N1CC[C@@H]2CN(CC3CC3)CCO[C@@H]2C1,-108
